≈ marks a conversion by molar mass, not a printed value. Calls of active or inactive are those of the source. The rule behind the calls is not given here.
Experiments:
[1] = tested on: Staphylococcus epidermidis; experiment: Antimicrobial activity against methicillin-resistant Staphylococcus epidermidis ATCC 700296 assessed as bacterial growth inhibitions by CLSI protocol based microdilution method; format: functional
Staphylococcus aureus [2] = experiment: Antimicrobial activity against methicillin-resistant Staphylococcus aureus ATCC 700699 assessed as bacterial growth inhibitions by CLSI protocol based microdilution method; format: functional
Enterococcus faecalis = experiment: Antimicrobial activity against vancomycin-susceptible Enterococcus faecalis ATCC 29212 assessed as bacterial growth inhibitions by CLSI protocol based microdilution method
Bacillus subtilis = experiment: Antimicrobial activity against Bacillus subtilis ATCC 6623 assessed as bacterial growth inhibitions by CLSI protocol based microdilution method; format: functional
Summary of the method: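 Broth microdilution starting at 50 µg/ml with 2-fold serial dilutions; run in triplicate.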

Enterococcus faecium [3] = experiment: Antimicrobial activity against vancomycin-resistant Enterococcus faecium ATCC 700221 assessed as bacterial growth inhibitions by CLSI protocol based microdilution method; format: functional
Staphylococcus aureus [4] = experiment: Antimicrobial activity against methicillin-susceptible Staphylococcus aureus ATCC 25923 assessed as bacterial growth inhibitions by CLSI protocol based microdilution method; format: functional
Staphylococcus aureus [5] = experiment: Antimicrobial activity against antibiotic-resistant Staphylococcus aureus BM-2312 assessed as bacterial growth inhibitions by CLSI protocol based microdilution method; format: functional
Staphylococcus aureus [6] = experiment: Antimicrobial activity against methicillin-resistant Staphylococcus aureus ATCC 33591 assessed as bacterial growth inhibitions by CLSI protocol based microdilution method; format: functional
Staphylococcus aureus [7] = experiment: Antimicrobial activity against methicillin-resistant Staphylococcus aureus ATCC 33592 assessed as bacterial growth inhibitions by CLSI protocol based microdilution method; format: functional
Staphylococcus aureus [8] = experiment: Antimicrobial activity against methicillin-sensitive Staphylococcus aureus ATCC 29213 by CLSI-based broth microdilution assay; format: functional
Staphylococcus aureus [9] = experiment: Antimicrobial activity against methicillin-sensitive Staphylococcus aureus clinical isolate 1088626 by CLSI-based broth microdilution assay; format: functional
Enterococcus faecium [10] = experiment: Antimicrobial activity against vancomycin-resistant Enterococcus faecium clinical isolate 1088051 by CLSI-based broth microdilution assay; format: functional
Staphylococcus aureus [11] = experiment: Antimicrobial activity against methicillin-resistant Staphylococcus aureus clinical isolate 1088064 by CLSI-based broth microdilution assay; format: functional
Staphylococcus aureus [12] = experiment: Antimicrobial activity against methicillin-sensitive Staphylococcus aureus clinical isolate 1088105 by CLSI-based broth microdilution assay; format: functional
Enterococcus faecium [13] = experiment: Antimicrobial activity against vancomycin-resistant Enterococcus faecium clinical isolate 1089544 by CLSI-based broth microdilution assay; format: functional
Enterococcus faecium [14] = experiment: Antimicrobial activity against vancomycin-resistant Enterococcus faecium clinical isolate 1091720 by CLSI-based broth microdilution assay; format: functional
Staphylococcus aureus [15] = experiment: Antimicrobial activity against methicillin-resistant Staphylococcus aureus clinical isolate 1089106 by CLSI-based broth microdilution assay; format: functional
Staphylococcus aureus [16] = experiment: Antimicrobial activity against methicillin-resistant Staphylococcus aureus clinical isolate 1088610 by CLSI-based broth microdilution assay; format: functional
Enterococcus faecium [17] = experiment: Antimicrobial activity against vancomycin-resistant Enterococcus faecium clinical isolate 1091563 by CLSI-based broth microdilution assay; format: functional
Enterococcus faecium [18] = experiment: Antimicrobial activity against vancomycin-resistant Enterococcus faecium clinical isolate 1088228 by CLSI-based broth microdilution assay; format: functional
Staphylococcus aureus [19] = experiment: Antimicrobial activity against methicillin-resistant Staphylococcus aureus clinical isolate 1088888 by CLSI-based broth microdilution assay; format: functional
Enterococcus faecium [20] = experiment: Antimicrobial activity against vancomycin-resistant Enterococcus faecium clinical isolate 1088925 by CLSI-based broth microdilution assay; format: functional
Enterococcus faecium [21] = experiment: Antimicrobial activity against vancomycin-resistant Enterococcus faecium clinical isolate 1094112 by CLSI-based broth microdilution assay; format: functional
Enterococcus faecium [22] = experiment: Antimicrobial activity against vancomycin-resistant Enterococcus faecium clinical isolate 1091282 by CLSI-based broth microdilution assay; format: functional
Enterococcus faecium [23] = experiment: Antimicrobial activity against vancomycin-resistant Enterococcus faecium clinical isolate 1088168 by CLSI-based broth microdilution assay; format: functional
Enterococcus faecium [24] = experiment: Antimicrobial activity against vancomycin-resistant Enterococcus faecium clinical isolate 1100440 by CLSI-based broth microdilution assay; format: functional

| SMILES | MIC [1] [µg/mL] | MIC (Staphylococcus aureus [2]) [µg/mL] | MIC (Enterococcus faecalis) | MIC (Bacillus subtilis) [µg/mL] | MIC (Enterococcus faecium [3]) [µg/mL] | MIC (Staphylococcus aureus [4]) [µg/mL] | MIC (Staphylococcus aureus [5]) [µg/mL] | MIC (Staphylococcus aureus [6]) [µg/mL] | MIC (Staphylococcus aureus [7]) [µg/mL] | other results |
| --- | --- | --- | --- | --- | --- | --- | --- | --- | --- | --- |
| O=C(O)c1ccc(-n2cc(CNc3ccccc3)c(-c3ccc(C(F)(F)F)cc3)n2)cc1 | 12.5 (≈ 28.6 µM) | 6.25 (≈ 14.3 µM) | 25 µg/mL (≈ 57.2 µM) | 3.12 (≈ 7.13 µM) | 6.25 (≈ 14.3 µM) | 12.5 (≈ 28.6 µM) | 12.5 (≈ 28.6 µM) | 6.25 (≈ 14.3 µM) | 6.25 (≈ 14.3 µM) | – |
| O=C(O)c1ccc(-n2cc(CNc3ccc(Cl)c(C(F)(F)F)c3)c(-c3ccc(C(F)(F)F)cc3)n2)cc1 | 0.78 (≈ 1.44 µM) | 0.78 (≈ 1.44 µM) | 0.78 µg/mL (≈ 1.44 µM) | 0.78 (≈ 1.44 µM) | 0.78 (≈ 1.44 µM) | 0.78 (≈ 1.44 µM) | 0.78 (≈ 1.44 µM) | 0.78 (≈ 1.44 µM) | 0.78 (≈ 1.44 µM) | – |
| O=C(O)c1ccc(-n2cc(CNc3ccc(Br)cc3)c(-c3ccc(C(F)(F)F)cc3)n2)cc1 | 3.12 (≈ 6.04 µM) | 0.78 (≈ 1.51 µM) | 6.25 µg/mL (≈ 12.1 µM) | 0.78 (≈ 1.51 µM) | 0.78 (≈ 1.51 µM) | 0.78 (≈ 1.51 µM) | 0.78 (≈ 1.51 µM) | 0.78 (≈ 1.51 µM) | 1.56 (≈ 3.02 µM) | – |
| Cc1onc(-c2ccccc2)c1C(=O)N[C@@H]1C(=O)N2[C@@H]1SC(C)(C)[C@@H]2C(=O)O [OXACILLIN] | – | – | – | – | – | – | – | – | – | MIC (Staphylococcus aureus [8]): 1 µg/mL (≈ 2.49 µM); MIC (Staphylococcus aureus [9]): 0.5 µg/mL (≈ 1.25 µM); MIC (Enterococcus faecium [10]): > 32 µg/mL; MIC (Staphylococcus aureus [11]): 0.5 µg/mL (≈ 1.25 µM); MIC (Staphylococcus aureus [12]): 1 µg/mL (≈ 2.49 µM); MIC (Enterococcus faecium [13]): > 32 µg/mL; MIC (Enterococcus faecium [14]): > 32 µg/mL; MIC (Staphylococcus aureus [15]): 1 µg/mL (≈ 2.49 µM); MIC (Staphylococcus aureus [16]): 0.5 µg/mL (≈ 1.25 µM); MIC (Enterococcus faecium [17]): > 32 µg/mL; MIC (Enterococcus faecium [18]): > 32 µg/mL; MIC (Staphylococcus aureus [19]): 1 µg/mL (≈ 2.49 µM); MIC (Enterococcus faecium [20]): > 32 µg/mL; MIC (Enterococcus faecium [21]): > 32 µg/mL; MIC (Enterococcus faecium [22]): > 32 µg/mL; MIC (Enterococcus faecium [23]): > 32 µg/mL; MIC (Enterococcus faecium [24]): > 32 µg/mL |
| O=C(O)c1ccc(-n2cc(CNc3ccc(F)c(F)c3F)c(-c3ccc(C(F)(F)F)cc3)n2)cc1 | 3.12 (≈ 6.35 µM) | 1.56 (≈ 3.17 µM) | inactive | 0.78 (≈ 1.59 µM) | 3.12 (≈ 6.35 µM) | 1.56 (≈ 3.17 µM) | 1.56 (≈ 3.17 µM) | 1.56 (≈ 3.17 µM) | 1.56 (≈ 3.17 µM) | – |
| Cc1ccc(NCc2cn(-c3ccc(C(=O)O)cc3)nc2-c2ccc(C(F)(F)F)cc2)cc1Cl | 1.56 (≈ 3.21 µM) | 0.78 (≈ 1.61 µM) | 3.12 µg/mL (≈ 6.42 µM) | 0.78 (≈ 1.61 µM) | 0.78 (≈ 1.61 µM) | 0.78 (≈ 1.61 µM) | 0.78 (≈ 1.61 µM) | 0.78 (≈ 1.61 µM) | 0.78 (≈ 1.61 µM) | – |
| O=C(O)c1ccc(-n2cc(CNc3ccc(Cl)c(Cl)c3F)c(-c3ccc(C(F)(F)F)cc3)n2)cc1 | 0.78 (≈ 1.49 µM) | 0.78 (≈ 1.49 µM) | 1.56 µg/mL (≈ 2.98 µM) | 0.78 (≈ 1.49 µM) | 0.78 (≈ 1.49 µM) | 0.78 (≈ 1.49 µM) | 0.78 (≈ 1.49 µM) | 0.78 (≈ 1.49 µM) | 0.78 (≈ 1.49 µM) | – |
| O=C(O)c1ccc(-n2cc(CNc3ccc(F)c(Cl)c3F)c(-c3ccc(C(F)(F)F)cc3)n2)cc1 | 1.56 (≈ 3.07 µM) | 1.56 (≈ 3.07 µM) | 6.25 µg/mL (≈ 12.3 µM) | 0.78 (≈ 1.54 µM) | 1.56 (≈ 3.07 µM) | 1.56 (≈ 3.07 µM) | 1.56 (≈ 3.07 µM) | 1.56 (≈ 3.07 µM) | 1.56 (≈ 3.07 µM) | – |

From ChEMBL document CHEMBL4814057, “4-4-(Anilinomethyl)-3-[4-(trifluoromethyl)phenyl]-1H-pyrazol-1-ylbenzoic acid derivatives as potent anti-gram-positive bacterial agents” (Eur J Med Chem, 2021)
